A short description of data set [1]: Percentage oral bioavailability determined in dog. The class given is ADME, organism-based, Canis lupus familiaris. The note with it: in vivo, read-out: Bioavailabiility. In outline:
(§1)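 Beagle dogs (n = 3), oral solution at 3 mg/kg in 50% PEG-400/50% H2O, with iv reference at 1 mg/kg; tmax and oral bioavailability derived.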

Data set [2] in a line: Percentage oral bioavailability determined in rat. The class given is ADME, organism-based. The note with it: in vivo, read-out: Bioavailabiility.
Data set [3] can be described thus: Volume of distribution was determined in dog at 1 mg/kg, iv. The note with it: in vivo, read-out: Vdss. The arrangement: dose 1 mg/kg, route intravenous. The data set is classed as ADME, organism-based, Canis lupus familiaris. In outline: (§2)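 Beagle dogs (n = 3), 1 mg/kg iv as a solution in 50% PEG-400/50% H2O; plasma pharmacokinetics giving clearance, half-life and steady-state volume of distribution.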

Data set [4] in a line: Clearance rate determined at 1 mg/kg, iv, in dog. The arrangement: dose 1 mg/kg. The data set is classed as ADME, organism-based, Canis lupus familiaris. The settings on record: in vivo. An outline of the steps:
as §2

Data set [5] in a line: Clearance rate determined at 5 mg/kg, iv, in rat. The data set is classed as ADME, organism-based. The arrangement: dose 5 mg/kg. The note with it: in vivo. An outline of the steps: (§3)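 Sprague–Dawley rats (n = 3), 5 mg/kg iv as a solution in 90% PEG-400/10% Tween 80; plasma pharmacokinetics giving clearance, half-life and steady-state volume of distribution.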
Data set [6] in a line: tmax determined dog at 3 mg/kg, po. The settings on record: in vivo. The data set is classed as ADME, organism-based, Canis lupus familiaris. The arrangement: dose 3 mg/kg, route oral. In outline: as §1
Data set [7] in a line: tmax determined rat at 11 mg/kg, po. The data set is classed as ADME, organism-based. The arrangement: dose 11 mg/kg, route oral. The settings on record: in vivo.
The nature of data set [8]: Concentration determined in rat brain after 6 hr. The class given is ADME, organism-based. In outline:
(§4)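 Sprague–Dawley rats (n = 3) dosed po at 20 mg/kg as a solution in 100% PEG-400; brain and plasma sampled at 6 h.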

Data set [9] is described as follows: Concentration determined in rat plasma after 6 hr. The class given is ADME, organism-based. An outline of the steps: as §4
Data set [10] has as its target Voltage-gated potassium channel, KQT; KCNQ2(Kv7.2)/KCNQ3(Kv7.3) (Homo sapiens, UniProt O43525+O43526). Put plainly: Effect on resting membrane potential in SH-SY5Y human neuroblastoma cells expressing native KCNQ channels.
Data set [11] concerns Rattus norvegicus. Kind of data set: Ability to reduce the total number of proximal depolarizations was tested in rat parietal cortex at 10 mg/kg, ig. The note with it: route intragastric. The data set is classed as functional. An outline of the steps:
(§5)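 Rats; cortical spreading depression evoked by 10 min application of crystalline KCl to a small parietal cortex region. Compound given intragastrically in PEG 400 vehicle. Depolarizations counted in proximal and distal leads per animal; proximal/distal ratio calculated per group. Group mean ± SEM; Kruskal–Wallis with Dunn's posttest.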

The subject of data set [12] is Rattus norvegicus. Kind of data set: Ability to reduce the total number of proximal depolarizations was tested in rat parietal cortex at 3 mg/kg, ig. The note with it: route intragastric. The class given is functional. In outline:
as §5

The subject of data set [13] is Rattus norvegicus. Put plainly: Ability to reduce the total number of proximal depolarizations was tested in rat parietal cortex at 30 mg/kg, ig. The settings on record: route intragastric. The class given is functional. In outline: as §5
Data set [14] concerns the target Potassium voltage-gated channel subfamily KQT member 2 (Mus musculus, UniProt Q9Z351). Kind of data set: Induced current in Xenopus laevis oocytes expressing cloned mKCNQ2 channels. The data set is classed as functional, cell-based, Oocyte. An outline of the steps:
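Two-electrode voltage clamp of Xenopus laevis oocytes expressing cloned mKCNQ2; outward current at -40 mV expressed as percent of compound-free control; concentration–response fit for EC50, n = 4–7 oocytes.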

Data set [15] concerns the target Potassium voltage-gated channel subfamily KQT member 2 (Mus musculus) (UniProt Q9Z351). Put plainly: Threshold for augmenting KCNQ2 current in HEK 293 stable cell line expressing mKCNQ2 channel. The data set is classed as functional, cell-based. The settings on record: HEK293. An outline of the steps:
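HEK 293 cells stably expressing mKCNQ2, voltage-clamped at -40 mV; compound applied by local superfusion at increasing concentrations, then washed with compound-free saline; concentration–response from three cells with logistic fit.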

A short description of data set [16]: Ratio of proximal to distal depolarizations determined in rat at 3 mg/kg. The class given is functional. An outline of the steps: as §5
A short description of data set [17]: Ratio of proximal to distal depolarizations determined in rat at 30 mg/kg. The class given is functional. In outline: as §5
Data set [18] can be described thus: Ratio of concentration of compound in brain to the concentration in plasma. The note with it: brain and plasma, B/P ratio.
Data set [19] can be described thus: Half-life determined at 1 mg/kg, iv, in dog. The data set is classed as ADME, organism-based, Canis lupus familiaris. The arrangement: dose 1 mg/kg. The note with it: in vivo. In outline: as §2
The nature of data set [20]: Ratio of proximal to distal depolarizations determined in rat at 10 mg/kg. The class given is functional. An outline of the steps:
as §5

The nature of data set [21]: Volume of distribution was determined in rat at 5 mg/kg, iv. The arrangement: dose 5 mg/kg, route intravenous. The settings on record: in vivo, read-out: Vdss. The data set is classed as ADME, organism-based. In outline: as §3
Data set [22] can be described thus: Half-life determined at 5 mg/kg, iv, in rat. The arrangement: dose 5 mg/kg. The data set is classed as ADME, organism-based. The note with it: in vivo. An outline of the steps: as §3

Sequence of Potassium voltage-gated channel subfamily KQT member 2 (Mus musculus) (Q9Z351 whole entry, the tested form may be a part): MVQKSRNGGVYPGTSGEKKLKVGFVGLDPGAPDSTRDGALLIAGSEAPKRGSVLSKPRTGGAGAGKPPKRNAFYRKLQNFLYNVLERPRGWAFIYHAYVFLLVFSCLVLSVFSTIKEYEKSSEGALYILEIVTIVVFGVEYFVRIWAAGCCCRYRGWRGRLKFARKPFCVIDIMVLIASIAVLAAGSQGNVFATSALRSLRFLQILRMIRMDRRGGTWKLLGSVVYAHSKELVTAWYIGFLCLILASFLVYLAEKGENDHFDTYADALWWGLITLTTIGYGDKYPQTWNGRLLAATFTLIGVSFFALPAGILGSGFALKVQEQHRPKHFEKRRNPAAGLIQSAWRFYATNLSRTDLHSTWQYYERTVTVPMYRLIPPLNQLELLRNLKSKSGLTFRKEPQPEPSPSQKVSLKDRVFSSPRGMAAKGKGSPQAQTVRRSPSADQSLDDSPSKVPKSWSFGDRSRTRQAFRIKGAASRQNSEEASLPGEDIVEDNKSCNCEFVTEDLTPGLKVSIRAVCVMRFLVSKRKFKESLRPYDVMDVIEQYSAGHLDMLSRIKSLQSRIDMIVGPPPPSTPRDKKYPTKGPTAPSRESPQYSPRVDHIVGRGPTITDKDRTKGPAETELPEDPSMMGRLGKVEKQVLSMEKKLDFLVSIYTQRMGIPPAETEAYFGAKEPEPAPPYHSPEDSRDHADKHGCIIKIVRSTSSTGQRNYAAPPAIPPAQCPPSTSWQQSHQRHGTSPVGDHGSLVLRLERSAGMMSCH
Sequence of Potassium voltage-gated channel subfamily KQT member 2 (Q9Z351 whole entry): as the sequence (Q9Z351 whole entry, the tested form may be a part) above
Sequence of Voltage-gated potassium channel, KQT; KCNQ2(Kv7.2)/KCNQ3(Kv7.3) (O43526 whole entry): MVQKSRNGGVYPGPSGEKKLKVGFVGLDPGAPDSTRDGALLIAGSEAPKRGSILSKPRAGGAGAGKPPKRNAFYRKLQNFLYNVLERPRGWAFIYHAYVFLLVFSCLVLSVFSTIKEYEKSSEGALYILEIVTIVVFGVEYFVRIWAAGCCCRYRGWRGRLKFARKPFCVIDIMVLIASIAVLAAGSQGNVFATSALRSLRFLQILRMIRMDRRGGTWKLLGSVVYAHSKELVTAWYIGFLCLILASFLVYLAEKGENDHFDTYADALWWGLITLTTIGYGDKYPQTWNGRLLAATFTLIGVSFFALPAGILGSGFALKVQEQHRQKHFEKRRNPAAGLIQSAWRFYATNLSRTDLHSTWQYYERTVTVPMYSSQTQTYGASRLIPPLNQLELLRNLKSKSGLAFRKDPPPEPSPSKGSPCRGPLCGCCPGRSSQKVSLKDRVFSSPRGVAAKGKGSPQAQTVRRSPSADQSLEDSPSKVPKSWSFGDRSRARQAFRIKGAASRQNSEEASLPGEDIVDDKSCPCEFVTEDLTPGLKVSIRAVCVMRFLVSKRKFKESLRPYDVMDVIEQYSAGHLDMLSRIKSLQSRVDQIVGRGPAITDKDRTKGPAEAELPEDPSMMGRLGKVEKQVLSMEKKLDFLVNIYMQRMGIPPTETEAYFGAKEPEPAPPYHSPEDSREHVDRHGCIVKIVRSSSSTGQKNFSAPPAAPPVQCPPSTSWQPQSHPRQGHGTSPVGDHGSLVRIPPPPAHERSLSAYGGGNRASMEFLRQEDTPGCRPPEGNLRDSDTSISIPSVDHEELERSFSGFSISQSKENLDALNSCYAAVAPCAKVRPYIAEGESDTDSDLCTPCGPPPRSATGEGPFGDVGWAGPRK
Sequence of Voltage-gated potassium channel, KQT; KCNQ2(Kv7.2)/KCNQ3(Kv7.3) (O43525 whole entry): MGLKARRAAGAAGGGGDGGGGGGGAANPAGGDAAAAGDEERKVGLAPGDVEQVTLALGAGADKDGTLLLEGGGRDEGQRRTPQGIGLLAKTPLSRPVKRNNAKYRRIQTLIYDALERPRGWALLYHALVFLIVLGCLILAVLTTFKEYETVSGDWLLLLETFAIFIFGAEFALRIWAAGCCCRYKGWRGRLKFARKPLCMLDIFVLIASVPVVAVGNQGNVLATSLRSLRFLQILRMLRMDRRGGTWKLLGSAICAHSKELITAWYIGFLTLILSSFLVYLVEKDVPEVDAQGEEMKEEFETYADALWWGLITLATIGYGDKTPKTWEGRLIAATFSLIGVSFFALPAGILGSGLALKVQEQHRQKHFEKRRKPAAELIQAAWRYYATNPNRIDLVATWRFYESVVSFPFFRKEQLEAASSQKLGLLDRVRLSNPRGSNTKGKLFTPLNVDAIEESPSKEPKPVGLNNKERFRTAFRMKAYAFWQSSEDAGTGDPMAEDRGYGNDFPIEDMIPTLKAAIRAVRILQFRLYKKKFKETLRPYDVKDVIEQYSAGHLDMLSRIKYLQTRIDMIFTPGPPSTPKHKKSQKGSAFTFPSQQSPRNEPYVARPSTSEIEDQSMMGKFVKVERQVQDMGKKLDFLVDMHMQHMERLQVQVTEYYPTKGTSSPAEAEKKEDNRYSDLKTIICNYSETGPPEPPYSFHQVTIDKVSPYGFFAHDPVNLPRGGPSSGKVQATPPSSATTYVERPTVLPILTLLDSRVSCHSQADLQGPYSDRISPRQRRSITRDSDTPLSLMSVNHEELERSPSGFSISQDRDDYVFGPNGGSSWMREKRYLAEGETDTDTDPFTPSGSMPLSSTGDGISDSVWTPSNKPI

With `C[C@H](NC(=O)/C=C/c1ccccc1)c1cccc(N2CCOCC2)c1`, the figures for the bioavailability in [1] and in [2] were 100% and 93%, respectively. Also, the results for the Vd in data set [3] and in [21] were 3 L/kg and 2.5 L/kg, respectively. The clearance in [4] came to 0.762 L/h/kg; in [5], 2.46 L/h/kg. In addition, the results for the Tmax in data set [6] and in [7] were 0.5 h and 5 h, respectively. For the same molecule, the concentration at 6 h in data set [8] was 631 ng/g; in [9], 0.804 µg/mL. Also, the EC50 was 0.69 µM in data set [10] and 6 µM in [14]. Also, the No. of depolarizations stood at 25 in the data set with Rattus norvegicus [11], 36 in the data set with Rattus norvegicus [12] and 23 in the data set with Rattus norvegicus [13]. In [15], this molecule came in with a Concentration of 300 nM. Besides, the P/D in [16] is given as 1.1; in data set [17] it was 1.22; in data set [20], 1.15. In addition, the Kp in [18] came out at 0.78. Further, the half-life in data set [19] was 3 h; in data set [22], 2.1 h.

Source of the values: ChEMBL document CHEMBL1145847, “(S)-N-[1-(3-morpholin-4-ylphenyl)ethyl]- 3-phenylacrylamide: an orally bioavailable KCNQ2 opener with significant activity in a cortical spreading depression model of migraine” (J Med Chem, 2003).
